# Key:
# Homo sapiens [1] = test: Drug metabolism in human with creatinine clearance of => 80 ml/min assessed as RO4957463 AUC (infinity) at 1500 mg, iv administered as single dose measured after 60 mins; assay type: ADME, organism-based; parameters: dose 1500 mg, route intravenous, time infinity; details: in vivo, 1 h
# Summary of the method: (§1)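 Single 1,500 mg i.v. infusion over 60 min, eight subjects per renal-function group (creatinine clearance by Cockcroft-Gault at screening). Blood was sampled predose and at 1–48 h, and the plasma was stabilized 1:1 with 0.5 M MOPS pH 6.0, kept from light and frozen at −70°C. Parent and metabolite were measured by a validated bioanalytical method. Noncompartmental analysis: t1/2 = ln2/λz from ≥3 terminal points, Cmax/Tmax from raw data, ratio = AUC∞ metabolite/parent.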
# Homo sapiens [2] = test: Drug metabolism in human with creatinine clearance of 50-79 ml/min assessed as RO4957463 AUC (infinity) at 1500 mg, iv administered as single dose measured after 60 mins; assay type: ADME, organism-based; parameters: dose 1500 mg, time infinity, route intravenous; details: in vivo, 1 h; summary of the method: as §1
# Homo sapiens [3] = test: Drug metabolism in human with creatinine clearance of 30-49 ml/min assessed as RO4957463 AUC (infinity) at 1500 mg, iv administered as single dose measured after 60 mins; assay type: ADME, organism-based; parameters: dose 1500 mg, route intravenous, time infinity; details: in vivo, 1 h; summary of the method: as §1
# Homo sapiens [4] = test: Drug metabolism in human with creatinine clearance of =< 30 ml/min assessed as RO4957463 AUC (infinity) at 1500 mg, iv administered as single dose measured after 60 mins; assay type: ADME, organism-based; parameters: dose 1500 mg, time infinity, route intravenous; details: in vivo, 1 h; summary of the method: as §1
# Homo sapiens [5] = test: Ratio of RO4957463 AUC (infinity) to compound AUC (infinity) in human with creatinine clearance of 50-79 ml/min at 1500 mg, iv administered as single dose measured after 60 mins; assay type: ADME, organism-based; details: in vivo, 1 h; summary of the method: as §1
# Homo sapiens [6] = test: Ratio of RO4957463 AUC (infinity) to compound AUC (infinity) in human with creatinine clearance of 30-49 ml/min at 1500 mg, iv administered as single dose measured after 60 mins; assay type: ADME, organism-based; details: in vivo, 1 h; summary of the method: as §1
# [7] = Renal clearance in human with creatinine clearance of 50-79 ml/min at 1500 mg, iv administered as single dose after 24 hrs; assay type: ADME, organism-based, Kidney; details: in vivo, read-out: CL_renal (converted)
# Summary of the method: (§2)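 Single 1,500 mg i.v. infusion over 60 min, with 8 subjects per renal-function group (CL_CR by Cockcroft-Gault at screening). Urine was collected at 0–6, 6–12 and 12–24 h, volume and pH recorded, and aliquots mixed 1:1 with 0.5 M MOPS. Samples were frozen at −70°C, protected from light, and assayed by a validated method. CL_R = A_e24/AUC₂₄.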
# [8] = Renal clearance in human with creatinine clearance of 30-49 ml/min at 1500 mg, iv administered as single dose after 24 hrs; assay type: ADME, organism-based, Kidney; details: in vivo, read-out: CL_renal (converted)
# Summary of the method: (§3)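 After a single 1,500 mg i.v. infusion over 60 min, urine was collected 0–6, 6–12 and 12–24 h post-dose, with volume and pH recorded. Aliquots were mixed 1:1 with 0.5 M MOPS, protected from light and frozen at −70°C. Parent and metabolite were assayed by a validated method. CLR = Ae24/plasma AUC24. n = 8 per group, mean ± SD.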
# [9] = Renal clearance in human with creatinine clearance of =< 30 ml/min at 1500 mg, iv administered as single dose after 24 hrs; assay type: ADME, organism-based, Kidney; details: in vivo, read-out: CL_renal (converted); summary of the method: as §2
# Homo sapiens [10] = test: Drug excretion in human with creatinine clearance of 30-49 ml/min at 1500 mg, iv administered as single dose after 24 hrs; assay type: ADME, organism-based; details: in vivo; summary of the method: as §3
# Homo sapiens [11] = test: Drug excretion in human with creatinine clearance of =< 30 ml/min at 1500 mg, iv administered as single dose after 24 hrs; assay type: ADME, organism-based; details: in vivo; summary of the method: as §3
# [12] = Dose normalized excretion in human with creatinine clearance of => 80 ml/min at 1500 mg, iv administered as single dose after 24 hrs; assay type: ADME, organism-based; details: in vivo, read-out: Activity; summary of the method: as §3
# [13] = Dose normalized excretion in human with creatinine clearance of 50-79 ml/min at 1500 mg, iv administered as single dose after 24 hrs; assay type: ADME, organism-based; details: in vivo, read-out: Activity; summary of the method: as §3
# [14] = Dose normalized excretion in human with creatinine clearance of =< 30 ml/min at 1500 mg, iv administered as single dose after 24 hrs; assay type: ADME, organism-based; details: in vivo, read-out: Activity; summary of the method: as §3
# [15] = Total clearance in healthy human at 700 mg, iv administered as single dose; assay type: ADME, organism-based; details: in vivo
# [16] = Volume of distribution in healthy human at 700 mg, iv administered as single dose; assay type: ADME, organism-based; details: in vivo
# [17] = Cmax in human with creatinine clearance of 50-79 ml/min at 1500 mg, iv administered as single dose measured after 60 mins; assay type: ADME, organism-based; parameters: dose 1500 mg, route intravenous; details: in vivo; summary of the method: as §1
# [18] = Cmax in human with creatinine clearance of 30-49 ml/min at 1500 mg, iv administered as single dose measured after 60 mins; assay type: ADME, organism-based; parameters: dose 1500 mg, route intravenous; details: in vivo; summary of the method: as §1
# [19] = Tmax in human with creatinine clearance of => 80 ml/min at 1500 mg, iv administered as single dose; assay type: ADME, organism-based; details: in vivo
# Summary of the method: (§4)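 Eight subjects per CL_CR group (Cockcroft-Gault) received 1,500 mg i.v. over 60 min. Plasma was sampled predose and from 1 to 48 h, mixed with equal-volume 0.5 M MOPS pH 6.0, frozen at −70°C light-protected, and assayed by a validated method. Parameters were derived noncompartmentally from actual times, with T_max taken from raw data as a median and CL/V_ss as means ± SD.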
# [20] = Tmax in human with creatinine clearance of 30-49 ml/min at 1500 mg, iv administered as single dose; assay type: ADME, organism-based; details: in vivo; summary of the method: as §4
# [21] = Apparent half-life in human with creatinine clearance of 50-79 ml/min at 1500 mg, iv administered as single dose; assay type: ADME, organism-based; details: in vivo; summary of the method: as §1
# [22] = Apparent half-life in human with creatinine clearance of 30-49 ml/min at 1500 mg, iv administered as single dose; assay type: ADME, organism-based; details: in vivo; summary of the method: as §1
# [23] = AUC (infinity) in human with creatinine clearance of 30-49 ml/min at 1500 mg, iv administered as single dose measured after 60 mins; assay type: ADME, organism-based; parameters: dose 1500 mg, route intravenous, time infinity; details: plasma; summary of the method: as §1
# [24] = AUC (infinity) in human with creatinine clearance of =< 30 ml/min at 1500 mg, iv administered as single dose measured after 60 mins; assay type: ADME, organism-based; parameters: dose 1500 mg, time infinity, route intravenous; details: plasma; summary of the method: as §1
# [25] = Volume of distribution at steady state in human with creatinine clearance of 30-49 ml/min at 1500 mg, iv administered as single dose measured after 60 mins; assay type: ADME, organism-based; details: in vivo, read-out: Vdss; summary of the method: as §4
# [26] = Total clearance in human with creatinine clearance of => 80 ml/min at 1500 mg, iv administered as single dose measured after 60 mins; assay type: ADME, organism-based; details: in vivo; summary of the method: as §4
# [27] = Total clearance in human with creatinine clearance of 50-79 ml/min at 1500 mg, iv administered as single dose measured after 60 mins; assay type: ADME, organism-based; details: in vivo; summary of the method: as §4
# Homo sapiens [28] = test: Drug metabolism in human with creatinine clearance of => 80 ml/min assessed as RO4957463 Cmax at 1500 mg, iv administered as single dose measured after 60 mins; assay type: ADME, organism-based; parameters: dose 1500 mg, route intravenous; details: in vivo, 1 h; summary of the method: as §1
# Homo sapiens [29] = test: Drug metabolism in human with creatinine clearance of 50-79 ml/min assessed as RO4957463 Cmax at 1500 mg, iv administered as single dose measured after 60 mins; assay type: ADME, organism-based; parameters: dose 1500 mg, route intravenous; details: in vivo, 1 h; summary of the method: as §1
# Homo sapiens [30] = test: Drug metabolism in human with creatinine clearance of 50-79 ml/min assessed as RO4957463 Tmax at 1500 mg, iv administered as single dose measured after 60 mins; assay type: ADME, organism-based; details: in vivo, 1 h; summary of the method: as §1
# Homo sapiens [31] = test: Drug metabolism in human with creatinine clearance of 50-79 ml/min assessed as RO4957463 apparent half life at 1500 mg, iv administered as single dose; assay type: ADME, organism-based; details: in vivo; summary of the method: as §1
smiles,measurement,setting,value
C[C@@H](O)[C@H]1C(=O)N2C(C(=O)O)=C(S[C@H]3C[C@@H](C(=O)N4CC[C@H](NC(=O)CNC(=N)N)C4)N(C)C3)[C@H](C)[C@H]12 [TOMOPENEM],AUC,Homo sapiens [1],18.5 µg·h/mL
same,AUC,Homo sapiens [2],37.3 µg·h/mL
same,AUC,Homo sapiens [3],115 µg·h/mL
same,AUC,Homo sapiens [4],490 µg·h/mL
same,Ratio,Homo sapiens [5],0.12
same,Ratio,Homo sapiens [6],0.21
same,CL renal at 24 h,[7],61.3 mL/min
same,CL renal at 24 h,[8],33 mL/min
same,CL renal at 24 h,[9],9.83 mL/min
same,Activity,Homo sapiens [10],939 mg
same,Activity,Homo sapiens [11],618 mg
same,dose excreted at 24 h,[12],57.4%
same,dose excreted at 24 h,[13],72.6%
same,dose excreted at 24 h,[14],41.2%
same,clearance,[15],135 mL/min
same,Vd,[16],17 L
same,Cmax,[17],106 µg/mL
same,Cmax,[18],100 µg/mL
same,Tmax,[19],1 h
same,Tmax,[20],1 h
same,half-life,[21],3 h
same,half-life,[22],4.59 h
same,AUC(0-inf),[23],517 µg·h/mL
same,AUC(0-inf),[24],1040 µg·h/mL
same,Vd,[25],17.2 L
same,clearance,[26],135 mL/min
same,clearance,[27],84.7 mL/min
same,Cmax,Homo sapiens [28],3.51 µg/mL
same,Cmax,Homo sapiens [29],4.31 µg/mL
same,Tmax,Homo sapiens [30],1 h
same,t1/2,Homo sapiens [31],5.02 h
